In the library only some 2.2% were active in any assay of this set; here they are far more common.
Mcl-1 Bim block: inhibitors of Bim-Mcl-1 interaction, human; Q07820; Bead-based flow cytometry, Bim peptide-Mcl-1 binding; inhibition, % at 10 µM; actives 0.1% (n = 190,000); in the data active = inhibition above about 40%;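 also: 0% = no compound tracer wells and 100% = peptide blocker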
Target sequence (Q07820 whole entry, looked up): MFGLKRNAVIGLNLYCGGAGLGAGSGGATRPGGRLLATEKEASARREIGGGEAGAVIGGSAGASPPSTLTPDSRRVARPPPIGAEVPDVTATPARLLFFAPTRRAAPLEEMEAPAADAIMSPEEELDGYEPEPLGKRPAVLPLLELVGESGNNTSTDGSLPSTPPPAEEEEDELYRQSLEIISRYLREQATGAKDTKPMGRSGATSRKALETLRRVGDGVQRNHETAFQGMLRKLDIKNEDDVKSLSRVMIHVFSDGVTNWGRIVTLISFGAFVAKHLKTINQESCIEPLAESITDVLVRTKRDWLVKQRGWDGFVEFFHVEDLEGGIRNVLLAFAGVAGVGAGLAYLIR
EBV gp42 block: inhibitors of Epstein-Barr virus glycoprotein 42; AID 1085; Q1HVG2; inhibition, % (tested at 21.74 µM); Fluorescence polarization binding assay, mP read-out; actives 0.42% (n = 220,000); in the data active = inhibition above about 50%
Target sequence (Q1HVG2 whole entry, looked up): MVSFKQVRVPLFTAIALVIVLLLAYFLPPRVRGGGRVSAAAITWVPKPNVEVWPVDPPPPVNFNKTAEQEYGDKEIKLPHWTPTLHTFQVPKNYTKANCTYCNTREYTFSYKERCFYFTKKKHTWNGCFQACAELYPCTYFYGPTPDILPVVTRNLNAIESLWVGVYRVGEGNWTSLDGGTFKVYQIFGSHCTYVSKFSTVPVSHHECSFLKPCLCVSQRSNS
Mcl1 Bid PPI: disrupts binding of human Mcl-1 to Bid peptide | Q07820 | TR-FRET Mcl-1/Bid-Dy647 peptide binding, 1536-well | inhibition, % at 21.7 µM | actives 0.97% (n = 220,000) | AID 1021;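 active = compounds that cut the binding signal by more than half at the single screening dose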;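 also: His-tagged Mcl-1 with europium anti-His antibody binding Bid BH3 peptide; 0% = Mcl-1 plus peptide wells and 100% = peptide-only wells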
Mcl1-Noxa inh: disrupts binding of human Mcl-1 to Noxa peptide; Q07820; inhibition, % at 21.7 µM; TR-FRET Mcl-1/Noxa peptide binding, 2 h; actives 1.5% (n = 220,000);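 active = compounds that cut the protein-peptide binding signal by more than 50% relative to plate controls in a single-dose test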;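 also: His-tagged Mcl-1 with rhodamine Noxa BH3 peptide and terbium anti-His antibody; 0% = Mcl-1 plus Noxa peptide wells and 100% = peptide-only wells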
MCL1 BIM primary: inhibitors of human MCL1 binding to BIM-BH3 peptide. actives 0.68% (n = 320,000). GST-MCL1 / FITC-Bim-BH3 fluorescence polarization. Q07820. AID 2057. inhibition, % at 10.9 µM;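 active = inhibition above the mean inhibition of all tested compounds plus 3 SD, set per campaign, cut at about 40% in these data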;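 also: 0% = DMSO wells and 100% = unlabeled Bim-BH3 peptide control; higher means more loss of mP so more displacement of Bim peptide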
RBBP9 inh: human RBBP9 hydrolase inhibition | recombinant RBBP9, FP-Rh probe fluorescence polarization | inhibition, % at 7.94 µM | AID 1515 | O75884 | actives 0.2% (n = 220,000);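 active = inhibition above the campaign mean of all tested compounds plus 3 SD, cut at about 14% in these data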;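 also: plate controls were DMSO wells with RBBP9 for no effect and wells lacking RBBP9 protein for full effect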
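System: RBBP9 protein / Buffer or medium: Tris/NaCl buffer pH 8.0 with 0.1% Pluronic / Probe or stimulus: Serine-hydrolase probe FP-Rh, 375 nM pre-mixing / Dosing: 7.94 µM single dose, 0.794% DMSO / Times: enzyme-compound preincubation 30 min, then probe labeling 45 min, 25 °C / Technique: fluorescence polarization (mP), excitation 525 nm, emission 598 nm / Replication: singlicate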
* = called active by the depositor; / = not tested or not shown.

SMILES | Mcl-1 Bim block | EBV gp42 block | Mcl1 Bid PPI | Mcl1-Noxa inh | MCL1 BIM primary | RBBP9 inh
CCCCC(C(=O)OCC)C(N)Cc1ccc(F)cc1 (configuration not stated) | 98.0* | 13.4 | 1.5 | 24.4 | 13.8 | -6.0
COC(=O)c1ccc2c(=O)n(CCCCCC(=O)NCc3ccc4c(c3)OCO4)c(=O)[nH]c2c1 | 4.0 | -28.4 | 55.9* | -31.6 | 3.4 | 0.3
N#C/C(=C\c1ccc(Cl)c([N+](=O)[O-])c1)c1ccccn1 | -1.0 | 2.7 | -15.5 | -5.9 | 11.3 | -1.2
Cc1cccc(NC(=O)c2cc3cc([N+](=O)[O-])ccc3s2)n1 | 5.0 | -1.0 | 33.5 | 59.7* | -9.4 | -4.0
Cc1cc(Cl)ccc1NC(=O)COC(=O)c1c(C)noc1C | / | / | / | / | -2.9 | /
COc1ccc2[nH]c(=O)c(CNc3cccc(C)c3)cc2c1 | -5.0 | -2.5 | -8.1 | 50.9* | 30.3 | -3.1
CC1Sc2ccc(C(=O)OCc3ccccc3Cl)cc2NC1=O (configuration not stated) | / | / | / | / | -2.2 | /
CC(OC(=O)/C=C/c1cccc(F)c1)C(=O)NC1CCCCC1C (configuration not stated) | / | / | / | / | -0.3 | /
COc1ccc(C(=O)O)cc1NC(=S)NC(=O)c1ccc(-c2ccc(Cl)cc2)o1 | 0.0 | 15.0 | 9.6 | 74.6* | / | -5.5
Cc1c(N/C=C(\Cl)C(=O)C(F)(F)F)c(=O)n(-c2ccccc2)n1C | 0.0 | 5.1 | -25.3 | 1.8 | -6.3 | -7.8
CC(/C=N\Nc1nnc2c(n1)[nH]c1c(C)cccc12)=C\c1ccco1 | 0.0 | 2.7 | 78.5* | 87.4* | 9.5 | 7.2
C=CCOC(=O)/C=C/C(=O)NC(N)=O | / | -7.9 | 75.4* | 38.5 | 8.5 | -5.1
CC(/C=C1\SC(=S)N(NS(=O)(=O)c2ccc(C)cc2)C1=O)=C\c1ccccc1 | / | 0.3 | 66.4* | 93.5* | 2.5 | -10.5
OCc1cccc[n+]1CCc1ccccc1 | / | / | / | / | 6.8 | /
O=C(Nc1nc2ccccc2s1)c1cc(-c2ccco2)nc2ccccc12 | -3.0 | -4.7 | 62.6* | 58.6* | 16.2 | -15.9
CN(C)c1ccc(/C=c2\sc3nc(-c4ccccc4)nn3c2=O)cc1 | -4.0 | -14.4 | 73.1* | 78.8* | / | -3.5
CCC(=O)Nc1ccc2c(c1)nc1n2CCN(C2CCCCC2)C1 | 1.0 | 15.1 | -60.1 | 26.1 | 22.3 | 11.3
COc1ccccc1OCCOc1ccc(/C=C2/C(=N)N3OC(C)=CC3=NC2=O)cc1OC | 0.0 | 11.6 | 84.0* | -21.8 | -7.4 | -7.1
O=C(O)Cc1sc(Nc2ccc(Cl)cc2)nc1-c1cccs1 | -6.0 | 1.1 | -26.6 | 73.1* | / | -27.6
COc1ccc(OCC(O)CNC(=O)c2ccc(Br)cc2)cc1 (configuration not stated) | -2.0 | -3.3 | 2.1 | -19.7 | 4.2 | -6.8
COc1ccc(-n2c(N)c(-c3nc4ccccc4n3C)sc2=S)cc1 | -3.0 | -17.9 | -6.8 | 89.3* | 2.0 | -11.2
Cc1cc(NC(=O)CN2CCN(C)CC2)no1 | 1.0 | 2.7 | 31.5 | 16.8 | -3.1 | -10.4
Cc1ccc2cc3c(N)c(C(=O)Nc4c(C)[nH]c(=O)[nH]c4=O)sc3nc2c1 | -2.0 | 47.6 | -32.3 | 65.9* | 3.0 | -3.9
COc1ccccc1C(=O)Nc1onc(C)c1C#N | 0.0 | 1.8 | -18.6 | 11.3 | -6.5 | -6.6
COc1ccc(C2C=C(c3ccccc3)Nc3nc(CCCO)nn32)cc1 (configuration not stated) | -4.0 | 17.7 | -20.6 | 5.1 | 30.1 | -3.8
SMILES | Mcl-1 Bim block | EBV gp42 block | Mcl1 Bid PPI | Mcl1-Noxa inh | MCL1 BIM primary | RBBP9 inh
Cc1cc(N=Nc2ccc(C)c(N=Nc3cc(C)c(N)cc3N)c2)c(N)cc1N | / | 14.1 | -134.6 | 60.1* | 21.1 | 13.2
CCCCC[C@H](O)/C=C/[C@H]1C=CC(=O)[C@@H]1C/C=C\CCCC(=O)O | -3.0 | -5.5 | 42.4 | 69.3* | / | -2.4
Cc1nc2ccccc2n1CSc1ccccc1 | 42.0* | -12.6 | -5.6 | 7.6 | 3.6 | -3.8
O=c1c2ccccc2sn1-c1cc(S(=O)(=O)N2CCOCC2)ccc1N1CCCC1 | -16.0 | -12.9 | -108.3 | 63.8* | 10.5 | 10.3
COc1ccc2[nH]c(=O)c(CNC3CCCCC3)cc2c1 | -2.0 | -10.2 | 70.3* | 3.6 | -1.7 | 2.7
C[C@@H](C(=O)NCc1ccccc1)[C@@H]1C[C@@]1(C)[C@@H](NC(=O)OCc1ccccc1)c1ccccc1 | -3.0 | -13.7 | 5.2 | 12.9 | 11.7 | -8.2
CCCCOc1ccc(C(=O)N2CCNC(=O)C2)cc1 | / | / | / | / | -1.3 | /
COc1ccccc1OC(=O)Nc1ccc(Cl)cc1 | / | / | / | / | 46.7* | /
Nc1nc(Nc2cccc(F)c2)nc(N2CCOCC2)c1[N+](=O)[O-] | / | -6.2 | 77.2* | 10.2 | 2.3 | -3.3
CC1CCN(C(=O)c2ccccc2NC(=O)c2cccc(S(=O)(=O)N(C)C)c2)CC1 | / | / | / | / | -2.5 | /
O=[N+]([O-])c1cccc(-c2nc(NCc3ccccc3)c3ccccc3n2)c1 | -9.0 | 1.4 | -2.3 | 4.5 | 2.1 | 0.5
CCOC(=O)c1ccc(NC(=O)Cn2ncc(Cl)c(Cl)c2=O)cc1 | -5.0 | -4.5 | 11.3 | 80.7* | -7.4 | -14.3
CCN(CC)c1ccc(S(=O)(=O)N2CCOCC2)cc1NC(=O)CSc1nncs1 | / | / | / | / | 1.9 | /
O=C(C1CCN(CC2CC=CCC2)CC1)N(CCc1ccccc1)Cc1ccccc1 (configuration not stated) | -1.0 | 8.4 | 74.0* | 25.0 | 5.6 | -4.6
CCOC(=O)C1=C(O)/C(=C\c2ccc(CNS(=O)(=O)c3ccc(Br)cc3)o2)N=C1C | -1.0 | 7.8 | -65.2 | 57.0* | 37.1 | -1.5
CCOC(=O)N1CCC(NC(=O)c2cccc3c2C(=O)N(c2ccc(OC)cc2)C3)CC1 | 1.0 | 40.9 | -0.7 | 55.7* | 16.8 | -10.6
CCOC(=O)/C(=C/c1ccco1)NC(=O)c1ccc(Br)o1 | -8.0 | -8.2 | -85.7 | 4.4 | 17.9 | 3.4
COC1(OC)N=C(N)C2(C#N)C(c3ccccc3)NC(C)=CC12C#N (configuration not stated) | -4.0 | -6.5 | -36.9 | 7.7 | 9.9 | -10.0
CCOC(=O)N1CCC(N2Cc3cccc(C(=O)NCc4ccc(OC)cc4)c3C2=O)CC1 | 3.0 | 13.7 | -13.0 | 23.9 | 8.9 | -4.2
COc1ccc(C(=O)NNC(=O)C(=O)Nc2cccc3ccccc23)cc1 | / | / | / | / | 6.0 | /
COc1ccccc1C(=O)NCCC(=O)NNC(=O)Cn1ccc(C(F)(F)F)n1 | / | / | / | / | 2.7 | /
COc1ccc(Cl)cc1NC(=O)C(C)N1CCN(C/C=C/c2ccccc2)CC1 (configuration not stated) | -5.0 | -1.5 | 51.3* | 27.8 | 3.0 | 5.9
Cc1ccc(S(=O)(=O)c2c(N)n(Cc3ccco3)c3nc4ccccc4nc23)cc1 | 1.0 | 61.1* | -24.1 | 45.7 | 12.6 | -1.2
COc1ccc(C(=O)N/C(=C/c2cccnc2)C(=O)N2CCN(C)CC2)cc1OC | / | / | / | / | -3.6 | /
CCN1CCN(S(=O)(=O)c2ccc(Cl)c(C(=O)N(C)CCOc3ccc(Cl)cc3)c2)CC1 | / | / | / | / | 4.4 | /
C/C(=N\NC(=O)c1ccccc1F)c1ccc2c(c1)Nc1ccccc1S2 | 0.0 | -42.0 | -12.0 | 62.3* | -19.5 | 8.1
